Results gathered from unrelated publications.
Nuclear receptor subfamily 4 group A member 2: Nuclear receptor subfamily 4 group A member 2 (Homo sapiens, UniProt P43354)
P2RY14: P2Y purinoceptor 14 (P2RY14, Homo sapiens, UniProt Q15391)
CDKL1: Cyclin-dependent kinase-like 1 (CDKL1, Homo sapiens, UniProt Q00532)
IRAK4: Interleukin-1 receptor-associated kinase 4 (IRAK4, Homo sapiens, UniProt Q9NWZ3)
TNIK: TRAF2 and NCK-interacting protein kinase (TNIK, Homo sapiens, UniProt Q9UKE5)

Structure (SMILES) | target | test | test system | setting | measurement | result
CC[C@H](C)C(=O)O[C@H]1C[C@H](O)C=C2C=C[C@H](C)[C@H](CC[C@@H](O)C[C@@H](O)CC(=O)O)[C@H]21 | Nuclear receptor subfamily 4 group A member 2 | thermal stability, DSF |  | 100 µM | ΔTm | -0.15 °C
Cc1ccc(OCC(=O)N[C@@H](Cc2c[nH]c3ccccc23)C(=O)OC(C)C)cc1 | P2RY14 | cAMP, antagonist | HEK293 | 0.1 µM | inhibition | 110%
COc1ccc2oc(-c3ccc4nc(N)oc4c3)c/c(=N\c3ccccc3NC(=O)CCN)c2c1 | CDKL1 | binding |  | 1 µM | remaining binding | 94%
NC/C(=C\F)COc1cccc(Cn2c(=S)[nH]c(=O)c3[nH]cnc32)c1 | Eosinophil peroxidase (Homo sapiens, UniProt P11678) | enzyme activity, inhibitor |  | 5 µM | remaining activity | 149%
N#Cc1ccc(NC(=O)Nc2ccccc2)cc1 | Tyrosine-protein kinase JAK3, JH1 (JAK3, Homo sapiens, UniProt P52333) | cell-free assay, competition with immobilised ligand |  | 25 µM | remaining binding | 96%
CCN1/C(=C/C(C)=O)Sc2ccc(F)cc21 | Corticotropin-releasing factor receptor 1 (CRHR1, Homo sapiens, UniProt P34998) | ligand displacement, radioligand |  | 10 µM | inhibition | 0%
O=C(COc1ccccc1)N[C@@H](Cc1c[nH]c2ccccc12)C(=O)O | P2RY14 | cAMP, antagonist | HEK293 | 0.1 µM | inhibition | 82.7%
C[C@]1(O)CCCN(c2nc(Nc3ccc(S(=O)(=O)N[C@H]4CC[C@H](CN5CCN(c6ccc(C7CCC(=O)NC7=O)cc6F)CC5)CC4)cc3Cl)ncc2C(F)(F)F)C1 (stereo partly drawn) | Serine/threonine-protein kinase ULK1 (ULK1, Homo sapiens, UniProt O75385) | binding, competition with immobilised ligand |  | 1 µM | remaining binding | 32%
CCCCCCCC(=O)c1cc(OC)c(OC)c(OC)c1CC(=O)OCC | Nuclear receptor subfamily 4 group A member 2 | thermal stability, DSF |  | 100 µM | ΔTm | -1.02 °C
CCOC(=O)[C@H](Cc1c[nH]c2ccccc12)NC(=O)COc1ccc(C)cc1 | P2RY14 | cAMP, antagonist | HEK293 | 0.1 µM | inhibition | -48.9%
C1=C/COCc2cc(ccc2OCCN2CCCC2)Nc2nccc(n2)-c2cccc(c2)COC/1 | CDKL1 | binding |  | 0.1 µM | remaining binding | 89%
COC(=O)c1cn(C)c2ccc(-c3cccnc3)cc12 | Nuclear receptor subfamily 4 group A member 2 | thermal stability, DSF |  | 100 µM | ΔTm | -0.46 °C
CC(C)OC(=O)[C@H](Cc1c[nH]c2ccccc12)NC(=O)COc1ccc(Br)cc1 | P2RY14 | cAMP, antagonist | HEK293 | 0.1 µM | inhibition | 38.3%
CS(=O)(=NC#N)c1ccccc1Nc1nc(Nc2ccnc(CO)c2)ncc1Cl (stereo not drawn) | IRAK4 | enzyme activity, inhibitor, radiometric |  | 1 µM | remaining activity | 4.68%
C#Cc1cc(-c2cc(Nc3nc(N[C@@H](C)c4ccc(F)cn4)ncc3Cl)n[nH]2)ccc1C=O | TNIK | enzyme activity, inhibitor |  | 0.2 µM | inhibition | 56.6%
C#Cc1cnc(Nc2ccc(CO)cc2)nc1Nc1ccccc1C(=O)NC | IRAK4 | enzyme activity, inhibitor, radiometric |  | 1 µM | remaining activity | 1.23%
Cc1cc(O)c(-c2ccc([C@@H](C)CN(C)C)cc2)c2c1[nH]c(=O)c1sccc12 | TNIK | enzyme activity, inhibitor |  | 0.1 µM | inhibition | 10.5%
COc1cccc(-c2ccc(NC(=O)C3=C(C(=O)O)CCC3)c(F)c2)c1 | Nuclear receptor subfamily 4 group A member 2 | thermal stability, DSF |  | 100 µM | ΔTm | -1.52 °C
O=C(COc1ccc(Cl)cc1)N[C@@H](Cc1c[nH]c2ccccc12)C(=O)O | P2RY14 | cAMP, antagonist | HEK293 | 0.1 µM | inhibition | 47.6%
O=C(O)CCc1nc(-c2ccccc2)c(-c2ccccc2)o1 | Nuclear receptor subfamily 4 group A member 2 | thermal stability, DSF |  | 100 µM | ΔTm | -0.6 °C
O=Cc1ccc(OCC(=O)N[C@@H](Cc2c[nH]c3ccccc23)C(=O)O)cc1 | P2RY14 | cAMP, antagonist | HEK293 | 0.1 µM | inhibition | 58.7%
O=C(O)C[C@H](O)C[C@H](O)/C=C/c1c(C2CC2)nc2ccccc2c1-c1ccc(F)cc1 | Nuclear receptor subfamily 4 group A member 2 | thermal stability, DSF |  | 100 µM | ΔTm | -0.36 °C
CC(C)OC(=O)[C@H](Cc1c[nH]c2ccccc12)NC(=O)COc1ccc(Cl)cc1 | P2RY14 | cAMP, antagonist | HEK293 | 0.1 µM | inhibition | 39.6%
CCCCCCCCC(=O)c1cc(O)c(O)c(O)c1 | Nuclear receptor subfamily 4 group A member 2 | thermal stability, DSF |  | 100 µM | ΔTm | -2.52 °C
O=C(N[C@@H](Cc1c[nH]c2ccccc12)C(=O)O)c1c[nH]c2ccccc12 | P2RY14 | cAMP, antagonist | HEK293 | 0.1 µM | inhibition | 36.7%
CCCCC(=O)Nc1ccc(-c2ccc3ncn(CCC)c(=O)c3c2)cn1 | Ribosomal protein S6 kinase alpha-4, N-terminal kinase domain (RPS6KA4, Homo sapiens, UniProt O75676) | binding, competition with immobilised ligand |  | 0.5 µM | remaining binding | 89%
Cc1nc2c(Cl)cccn2c1NC(=O)c1ccc(-c2ccc(N(C)C)cc2)o1 | Nuclear receptor subfamily 4 group A member 2 | thermal stability, DSF |  | 100 µM | ΔTm | -1.88 °C
